Reference: PMC9774329 (ACS Omega, 2022)

Key:
Assay type in all cases: cell-based, human
[1] = system: colon (HCT-116) cancer cells; assay: Apoptosis confirmation by DAPI staining; settings: HCT-116, 48 h post-treatment
How it was run: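 Fixed HCT-116 cells were examined for apoptosis after 48 h compound exposure. Cells were fixed in 4% paraformaldehyde and stained in the dark with DAPI (1.0 μg/mL). Nuclear morphology was assessed by fluorescence confocal scanning microscopy.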

[2] = system: caspase-3 expression in HCT-116 cells; assay: Caspase-3 detection by ELISA in cell lysates; settings: HCT-116, 48 h treatment, 40 μg/mL
How it was run: (§1)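 HCT-116 cells were seeded at 50,000 cells/well in a CO2 incubator. After 24 h, at 70–80% confluence, cells received test compound at 40 μg/mL for 48 h; untreated cells served as controls. Cells were PBS-washed, detached with 0.35% trypsin and spun at 1000 rpm. Pellets were lysed 60 min and re-spun at 1000 rpm for 15 min. Lysates were assayed with human caspase-3 or caspase-9 ELISA kits, absorbance 620 nm.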

[3] = system: caspase-9 expression in HCT-116 cells; assay: Caspase-9 detection by ELISA in cell lysates; settings: HCT-116, 48 h treatment, 40 μg/mL
How it was run: as §1

HCT-116 cell line = assay: MTT antiproliferative assay on colon cancer cells; settings: HCT-116, MTT, 48 h; compared to 3′-O-methyltaxifolin and quercetin
How it was run: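 HCT-116 cells were seeded at 20,000 cells/well in DMEM with FBS, L-glutamine, penicillin, streptomycin and selenium chloride at 37 °C in CO2. They were exposed to test compound at 5.0–40 μg/mL for 48 h, with untreated controls. MTT (5.0 mg/mL) was added for 4 h, then DMSO […], and OD was read at 570 nm. Done in triplicate.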

SMILES	apoptosis induction (chromatin condensation, nuclear shrinkage) by DAPI staining [1]	caspase-3 expression (ELISA, optical density) [2]	caspase-9 expression (ELISA, optical density) [3]	reduction in the numbers of cancer cells (HCT-116 cell line)
COc1cc([C@H]2Oc3cc(O)cc(O)c3C(=O)[C@@H]2O)ccc1O [Compound 2, 3′-O-Methyltaxifolin]	induced apoptosis	increase	increase	
COc1cc(O)c2c(c1)O[C@H](c1ccc(O)c(OC)c1)[C@@H](O)C2=O [Compound 1, 7,3′-Di-O-methyltaxifolin]	induced apoptosis	increase	increase	significant reductions
COc1cc(O)c2c(c1)O[C@H](c1ccc(O)c(O)c1)[C@@H](O)C2=O [Compound 3, 7-O-Methyltaxifolin]	induced apoptosis	increase	increase	significant reductions
COc1c(-c2ccc(O)c(O)c2)oc2cc(O)cc(O)c2c1=O [Compound 5, 3-O-Methylquercetin]	induced apoptosis	increase	increase	significant reductions
O=c1c(O)c(-c2ccc(O)c(O)c2)oc2cc(O)cc(O)c12 [Compound 6, Quercetin]	induced apoptosis	increase	increase	
O=C1c2c(O)cc(O)cc2OC(c2ccc(O)c(O)c2)C1O (stereo not shown) [Compound 4, Dihydroquercetin (taxifolin)]	induced apoptosis	increase	increase	significant reductions
